Laboratory results reported in ChEMBL document CHEMBL1159358, “Cytotoxic prenylflavanones from Taiwanese propolis” (J Nat Prod, 2003).
Converted amounts (≈) assume the structure as drawn. The source made the active and inactive calls. The rule behind the calls is not given here.

Assays:
[1] = test system: Radical scavenging activity; experiment: Antioxidant activity against DPPH radical scavenging activity at 3.125 ug/ml; format: functional
How it was run: (§1)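 Scavenging of DPPH radical: sample in methanol (3.125, 6.25, 12.5, 25.0 µg/mL final) mixed 1:1 with 0.15 mM DPPH in methanol; absorbance change at 517 nm followed for 1 min. Percent scavenged = 100 × (A0 − Ai)/A0, A0 being initial DPPH absorbance.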

[2] = test system: Radical scavenging activity; experiment: Antioxidant activity against DPPH radical scavenging activity at 6.25 ug/ml; format: functional; how it was run: as §1
[3] = test system: Radical scavenging activity; experiment: Antioxidant activity against DPPH radical scavenging activity at 12.5 ug/ml; format: functional; how it was run: as §1
[4] = test system: Radical scavenging activity; experiment: Antioxidant activity against DPPH radical scavenging activity at 25 ug/ml; format: functional; how it was run: as §1
HL-60 [5] = experiment: Cytotoxicity against human HL60 cells after 24 hrs by trypan blue exclusion assay; format: functional, cell-based; settings: HL-60, 24 h
How it was run: (§2)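 HL-60 cells grown in RPMI 1640 with 10% FBS and 1% penicillin/streptomycin, 37 °C, 5% CO2. Seeded at 1 × 10^5 cells/well and exposed to various compound concentrations for 24 h. Cells counted; viability by trypan blue exclusion.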

C6 [6] = experiment: Cytotoxicity against rat C6 cells after 24 hrs by trypan blue exclusion assay; format: functional, cell-based; settings: C6, 24 h
How it was run: (§3)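 Human melanoma and C6 glioma cells grown in DMEM with 10% FBS and 1% penicillin/streptomycin, 37 °C, 5% CO2. Seeded at 1 × 10^5 cells/well and exposed to various compound concentrations for 24 h. Cells counted; viability by trypan blue exclusion.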

[7] = test system: Radical scavenging activity; experiment: Antioxidant activity against DPPH radical scavenging activity; format: functional; how it was run: as §1
HL-60 [8] = experiment: Cytotoxicity against human HL60 cells at >15 ug/ml after 24 hrs by trypan blue exclusion assay; format: functional, cell-based; how it was run: as §2
C6 [9] = experiment: Cytotoxicity against rat C6 cells at >15 ug/m after 24 hrs by trypan blue exclusion assay; format: functional, cell-based; how it was run: as §3
Melanoma cell [10] = experiment: Induction of apoptosis in human Melanoma cells assessed as accumulation at subG1 at 15 uM after 12 hrs by flow cytometry analysis; format: functional; settings: in the assay text read “15 ug/mL” for “15 uM”
How it was run: (§4)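 Melanoma cells (1 × 10^6 per 60 mm dish) preincubated 12 h, then exposed to 15 µg/mL compound or DMSO for 0, 3, 6, 12 or 24 h. Cells fixed in ice-cold ethanol at −20 °C overnight, treated with Triton X-100/RNase A 30 min at 37 °C, stained with propidium iodide. Sub-G1 (lower DNA content) fraction measured by flow cytometry.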

Melanoma cell [11] = experiment: Induction of apoptosis in human Melanoma cells assessed as accumulation at subG1 at 15 uM after 24 hrs by flow cytometry analysis; format: functional; settings: in the assay text read “15 ug/mL” for “15 uM”; how it was run: as §4
Melanoma cell [12] = experiment: Cytotoxicity against human Melanoma cells after 24 hrs by trypan blue exclusion assay; format: functional, cell-based; how it was run: as §3
HL-60 (Homo sapiens) = experiment: Induction of apoptosis in human HL-60 cells assessed as DNA fragmentation at 5 ug/ml after 24 hrs by agarose gel electrophoresis
Melanoma cell [13] = experiment: Induction of apoptosis in human Melanoma cells assessed as accumulation at subG1 at 15 ug/mL after 3 hrs by flow cytometry analysis
Melanoma cell [14] = experiment: Induction of apoptosis in human Melanoma cells assessed as accumulation at subG1 at 15 ug/mL after 6 hrs by flow cytometry analysis

Row | SMILES | Activity [1] | Activity [2] | Activity [3] | Activity [4] | IC50 (HL-60 [5]) | IC50 (C6 [6]) | IC50 [7] | Activity (HL-60 [8]) | Activity (C6 [9]) | Activity (Melanoma cell [10]) | Activity (Melanoma cell [11]) | IC50 (Melanoma cell [12]) | Activity (HL-60 (Homo sapiens)) | Activity (Melanoma cell [13]) | Activity (Melanoma cell [14])
1 | O=C(/C=C/c1ccc(O)c(O)c1)OCCc1ccccc1 | 39.1% | 85.5% | 98.5% | 99.8% |  |  |  |  |  |  |  |  |  |  | 
2 | C/C(=C/Cc1c([C@@H]2CC(=O)c3c(O)cc(O)cc3O2)ccc(O)c1O)CCCC(C)(C)O [PROPOLIN A] | 36% | 72.2% | 92.1% | 99.5% | 7.5 µg/mL (≈ 16.9 µM) | 3.5 µg/mL (≈ 7.91 µM) | 5 µg/mL (≈ 11.3 µM) | Active | Active | 23.93% | 40.95% | 6 µg/mL (≈ 13.6 µM) | Active | 15.01% | 15.22%
3 | C/C(=C\Cc1cc([C@@H]2CC(=O)c3c(O)cc(O)cc3O2)cc(O)c1O)CCCC(C)(C)O [PROPOLIN B] | 18.3% | 36.7% | 85.7% | 94.7% | 7.5 µg/mL (≈ 16.9 µM) | 4 µg/mL (≈ 9.04 µM) | 9 µg/mL (≈ 20.3 µM) |  |  |  |  | 7.5 µg/mL (≈ 16.9 µM) |  |  | 
